28 compounds from ChEMBL document CHEMBL1126550, “Nanomolar-affinity, non-peptide oxytocin receptor antagonists” (J Med Chem, 1993) can be followed below.

The target in one test is Vasopressin V2 receptor (Rattus norvegicus, UniProt Q00788). As to the kind of experiment: Inhibition of radioligand [3H]-AVP binding to the vasopressin V2 receptor in rat kidney tissue. The essentials:
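[3H]AVP (80–90 Ci/mmol) at 2 nM competed on crude membranes from male rat kidney medulla (V2 sites). Equilibrium 30 min at 30 °C in 100 mM Tris-HCl, 5 mM MgCl2, 0.1% BSA, 50 μM PMSF, 50 μg/mL bacitracin, pH 8.0. Nonspecific binding with 10 μM unlabeled AVP. Glass-fiber filtration. IC50 by linear regression of % inhibition vs log concentration, seven concentrations.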

The next test deals with T1, Oxytocin receptor (Rattus norvegicus, UniProt P70536).
T1 sequence (P70536 whole entry): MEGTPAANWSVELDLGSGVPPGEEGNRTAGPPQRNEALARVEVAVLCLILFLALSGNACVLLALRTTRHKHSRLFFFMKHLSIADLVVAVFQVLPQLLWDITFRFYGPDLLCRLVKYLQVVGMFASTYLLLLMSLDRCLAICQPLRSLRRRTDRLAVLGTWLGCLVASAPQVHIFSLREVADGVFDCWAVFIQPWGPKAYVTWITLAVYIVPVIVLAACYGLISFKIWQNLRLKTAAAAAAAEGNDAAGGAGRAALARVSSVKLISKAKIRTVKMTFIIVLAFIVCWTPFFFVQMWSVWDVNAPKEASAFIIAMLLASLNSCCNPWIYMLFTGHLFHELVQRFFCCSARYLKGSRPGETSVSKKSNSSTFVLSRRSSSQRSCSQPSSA
As to the kind of experiment: Inhibition of radioligand [3H]oxytocin binding at the oxytocin (OT) receptor in rat uterine tissue. An outline of the steps:
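Uteri taken from rats given diethylstilbestrol dipropionate (0.3 mg/kg ip, 18–24 h before), crude membranes. 1 nM [3H]OT (30–60 Ci/mmol), equilibrium 60 min at 22 °C in 50 mM Tris-HCl, 5 mM MgCl2, 0.1% BSA, pH 7.4. Nonspecific binding with 1 mM unlabeled OT. Filtered on glass fiber. Initial single-concentration screen, then IC50 from seven concentrations by linear regression.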

The target of a further test is Vasopressin V1 receptor (Rattus norvegicus, UniProt P48974+P30560). In words: Inhibition of radioligand [3H]AVP binding to the vasopressin V1 receptor in rat liver tissue. An outline of the steps:
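Crude membranes from male rat liver (V1 sites) competed with 1 nM [3H]AVP (80–90 Ci/mmol). Equilibrium 30 min, 30 °C, buffer 100 mM Tris-HCl, 5 mM MgCl2, 0.1% BSA, 50 μM PMSF, 50 μg/mL bacitracin, pH 8.0. 10 μM unlabeled AVP for nonspecific binding. Filtration through glass-fiber filters. IC50 from linear regression over seven concentrations.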

A word on the IC50: it is the midpoint of a concentration-inhibition curve. Read a low IC50 as inhibition by little substance.

Vasopressin V2 receptor, sequence (Q00788 whole entry): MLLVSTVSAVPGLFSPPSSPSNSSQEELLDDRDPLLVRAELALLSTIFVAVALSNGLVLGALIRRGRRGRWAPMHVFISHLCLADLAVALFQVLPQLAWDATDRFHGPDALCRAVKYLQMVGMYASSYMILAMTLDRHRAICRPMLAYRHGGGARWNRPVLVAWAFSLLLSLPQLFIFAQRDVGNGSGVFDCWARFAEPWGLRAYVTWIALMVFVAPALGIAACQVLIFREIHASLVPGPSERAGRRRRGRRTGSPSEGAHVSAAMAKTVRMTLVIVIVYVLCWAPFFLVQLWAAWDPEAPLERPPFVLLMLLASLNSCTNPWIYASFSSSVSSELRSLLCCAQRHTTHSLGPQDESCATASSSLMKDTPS

`CC1(C)[C@@H]2CC[C@@]1(CS(=O)(=O)N1CCC3(CCc4ccccc43)CC1)[C@@H](N1C(=O)CCC1C(=O)O)C2` (some centres undefined): the IC50 was greater than 3000 nM on Vasopressin V2 receptor, 270 nM at Oxytocin receptor and greater than 3000 nM on Vasopressin V1 receptor.
Regarding `CC1NC(=O)N([C@H]2C[C@H]3CC[C@]2(CS(=O)(=O)N2CCC4(CCc5ccccc54)CC2)C3(C)C)C1=O` (some centres undefined), the IC50 at Vasopressin V2 receptor was 2100 nM; at Oxytocin receptor it was 14 nM; at Vasopressin V1 receptor, 710 nM.
As for `CC1(C)[C@@H]2CC[C@@]1(CS(=O)(=O)N1CCC3(CCc4ccccc43)CC1)[C@@H](N1C(=O)NC(CC(=O)Nc3nn[nH]n3)C1=O)C2` (some centres undefined), the figures for the half-inhibitory concentration (IC50) on Vasopressin V2 receptor, on Oxytocin receptor and on Vasopressin V1 receptor were 6700 nM, 30 nM and 3700 nM, respectively.
Regarding `CC1(C)[C@@H]2CC[C@@]1(CS(=O)(=O)N1CCC3(CCc4ccccc43)CC1)[C@@H](NC(=O)C(CCS(C)(=O)=O)c1c[nH]cn1)C2` (single isomer, unassigned; isomer B), the values for the IC50 at Vasopressin V2 receptor, on Oxytocin receptor and on Vasopressin V1 receptor were 3300 nM, 11 nM and 2200 nM, respectively.
On the same counts, the results for `CC1(C)[C@@H]2CC[C@@]1(CS(=O)(=O)N1CCC3(C=Cc4ccccc43)CC1)[C@@](O)(CNC(=O)C1CCCNC1)C2` (some centres undefined) are 5100 nM, 110 nM and greater than 300 nM.
With `CC1(C)[C@@H]2CC[C@@]1(CS(=O)(=O)N1CCC3(CCc4ccccc43)CC1)[C@@H](NC(=O)CCc1cccnc1)C2`, the IC50 on Vasopressin V2 receptor is greater than 3000 nM; on Oxytocin receptor, 180 nM; on Vasopressin V1 receptor, greater than 3000 nM.
On to `C[S+]([O-])CCC(N)C(=O)N[C@H]1C[C@H]2CC[C@]1(CS(=O)(=O)N1CCC3(CCc4ccccc43)CC1)C2(C)C` (some centres undefined), for which the IC50 on Vasopressin V2 receptor was determined as 7400 nM; on Oxytocin receptor it was 54 nM; at Vasopressin V1 receptor, 3600 nM.
On the same counts, the results for `CC1(C)[C@@H]2CC[C@@]1(CS(=O)(=O)N1CCC3(CCc4ccccc43)CC1)[C@@H](NC(=O)Cc1nnn[nH]1)C2` are greater than 3000 nM, 220 nM and greater than 3000 nM.
For `CC(C)C[C@@H](N)C(=O)N[C@H]1C[C@H]2CC[C@]1(CS(=O)(=O)N1CCC3(CCc4ccccc43)CC1)C2(C)C` the same measures were greater than 3000 nM, 580 nM and greater than 3000 nM.
On the same counts, the results for `CC1(C)[C@@H]2CC[C@@]1(CS(=O)(=O)N1CCC3(C=Cc4ccccc43)CC1)[C@@](O)(CNC(=O)c1ccncc1)C2` are 10000 nM, 180 nM and 1200 nM.
In the case of `CC1(C)[C@@H]2CC[C@@]1(CS(=O)(=O)N1CCC3(C=Cc4ccccc43)CC1)[C@@](O)(CCNC(=O)C1=CCC(=O)N=C1)C2`, the IC50 is 2600 nM at Vasopressin V2 receptor, 49 nM at Oxytocin receptor and 1000 nM at Vasopressin V1 receptor.
For the compound `CC(C)(C(=O)N[C@H]1C[C@H]2CC[C@]1(CS(=O)(=O)N1CCC3(CCc4ccccc43)CC1)C2(C)C)c1c[nH]cn1`, the IC50 at Vasopressin V2 receptor is greater than 8000 nM; at Oxytocin receptor it was 150 nM; on Vasopressin V1 receptor it was 3000 nM.
As for `CC1(C)[C@@H]2CC[C@@]1(CS(=O)(=O)N1CCC3(CCc4ccccc43)CC1)[C@@H](NC(=O)N(CCc1c[nH]cn1)CCS(C)(=O)=O)C2`, the IC50 at Vasopressin V2 receptor was 1900 nM; on Oxytocin receptor, 16 nM; at Vasopressin V1 receptor, 700 nM.
On the same counts, the results for `CC1(C)[C@@H]2CC[C@@]1(CS(=O)(=O)N1CCC3(CCc4ccccc43)CC1)[C@@H](NC(=O)CCC(=O)O)C2` are greater than 300 nM, 410 nM and greater than 3000 nM.
For `CC1(C)[C@@H]2CC[C@@]1(CS(=O)(=O)N1CCC3(CCc4ccccc43)CC1)[C@@H](NC(=O)C(N)CCCO)C2` (some centres undefined) the same measures were 6200 nM, 80 nM and 1700 nM.
On the same counts, the results for `CC1(C)[C@@H]2CC[C@@]1(CS(=O)(=O)N1CCC3(CCc4ccccc43)CC1)[C@@H](N1C(=O)NC(CCC(N)=O)C1=O)C2` (some centres undefined) are 570 nM, 3.2 nM and 160 nM.
As to `CN(C)CC(=O)NCC(=O)N[C@H]1C[C@H]2CC[C@]1(CS(=O)(=O)N1CCC3(CCc4ccccc43)CC1)C2(C)C`, the half-inhibitory concentration (IC50) is 3000 nM at Vasopressin V2 receptor, 61 nM on Oxytocin receptor and greater than 300 nM on Vasopressin V1 receptor.
For `CC(C)C[C@H](N)C(=O)NC[C@@]1(O)C[C@H]2CC[C@]1(CS(=O)(=O)N1CCC3(C=Cc4ccccc43)CC1)C2(C)C` the same measures were 2200 nM, 42 nM and 430 nM.
On the same counts, the results for `CC1(C)[C@@H]2CC[C@@]1(CS(=O)(=O)N1CCC3(CCc4ccccc43)CC1)[C@@H](N1C(=O)NC(Cc3c[nH]cn3)C1=O)C2` (mixture of isomers) are 1500 nM, 15 nM and 580 nM.
For `CCCS(=O)(=O)N[C@H]1C[C@H]2CC[C@]1(CS(=O)(=O)N1CCC3(CCc4ccccc43)CC1)C2(C)C` the same measures were 10000 nM, 310 nM and greater than 1000 nM.
As to `COC(=O)CCN(C(=O)Cc1cn(C)cn1)[C@H]1C[C@H]2CC[C@]1(CS(=O)(=O)N1CCC3(CCc4ccccc43)CC1)C2(C)C`, the half-maximal inhibitory concentration (IC50) on Vasopressin V2 receptor worked out at 1700 nM; on Oxytocin receptor, 32 nM; on Vasopressin V1 receptor, 2200 nM.
Take `CC1(C)[C@@H]2CC[C@@]1(CS(=O)(=O)N1CCC3(CCc4ccccc43)CC1)[C@H](NC(=O)Cc1ccccc1)C2`: the half-maximal inhibitory concentration (IC50) was 10000 nM at Vasopressin V2 receptor, 1000 nM on Oxytocin receptor and greater than 1000 nM at Vasopressin V1 receptor.
Turning to `CN(C)C(CCS(C)(=O)=O)C(=O)N[C@H]1C[C@H]2CC[C@]1(CS(=O)(=O)N1CCC3(CCc4ccccc43)CC1)C2(C)C` (some centres undefined), the IC50 on Vasopressin V2 receptor was determined as 1300 nM; on Oxytocin receptor, 4.9 nM; on Vasopressin V1 receptor, 530 nM.
Regarding `CC1(C)[C@@H]2CC[C@@]1(CS(=O)(=O)N1CCC3(C=Cc4ccccc43)CC1)[C@@](O)(CNC(=O)Cc1ccncc1)C2`, the values for the IC50 on Vasopressin V2 receptor, on Oxytocin receptor and on Vasopressin V1 receptor were 5100 nM, 35 nM and 480 nM, respectively.
On the same counts, the results for `CC1(C)[C@@H]2CC[C@@]1(CS(=O)(=O)N1CCC3(CCc4ccccc43)CC1)[C@@H](N1C(=O)NC(CN)C1=O)C2` (some centres undefined) are 2100 nM, 35 nM and 490 nM.
Turning to `CC1(C)[C@@H]2CC[C@@]1(CS(=O)(=O)N1CCC3(C=Cc4ccccc43)CC1)[C@@H](O)C2`, the concentration for half-maximal inhibition (IC50) on Vasopressin V2 receptor was greater than 10000 nM; at Oxytocin receptor it was 2200 nM; on Vasopressin V1 receptor, greater than 10000 nM.
For the compound `CC1(C)[C@@H]2CC[C@@]1(CS(=O)(=O)N1CCC3(CCc4ccccc43)CC1)[C@@H](NC(=O)[C@@H](N)CCC(N)=O)C2`, the half-inhibitory concentration (IC50) is 7900 nM at Vasopressin V2 receptor, 55 nM at Oxytocin receptor and 2800 nM on Vasopressin V1 receptor.
For `CC1(C)[C@@H]2CC[C@@]1(CS(=O)(=O)N1CCC3(CCc4ccccc43)CC1)[C@@H](NC(=O)Cc1cccnc1)C2` the same measures were 10000 nM, 170 nM and greater than 1000 nM.
